{
  "source": "ChEMBL document CHEMBL1121744",
  "about": "“Synthesis and antihypertensive activity of a series of 8-substituted 1-oxa-3,8-diazaspiro[4.5]decan-2-ones” (J Med Chem, 1981)",
  "key": {"[1]": {"tested_on": "Rattus norvegicus", "assay": "The antihypertensive activity as percentage fall in systolic blood pressure in spontaneously hypertensive rats after a period of 2 hr for a dose of 25 mg/kg po", "format": "functional, Artery", "procedure,_shortened": "(§1)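 Male Okamoto-Aoki SHR, trained, in groups of four matched for mean systolic pressure; one group per run received water vehicle. Oral dosing in water (0.1 mL per 10 g) on two consecutive mornings. After the day-2 dose, rats were restrained at 30.0 ± 1.0 °C. Systolic pressure was read by tail cuff (inflated to 300 mmHg, first pulse) at 1–4 h. % fall is versus the untreated control group, by 1-tail t test (p ≤ 0.05).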"}, "[2]": {"tested_on": "Rattus norvegicus", "assay": "Percentage fall in systolic blood pressure in spontaneously hypertensive rats after 2 hr following 50 mg/kg p.o.", "format": "functional, Artery", "details": "route oral, 50 mg/kg", "procedure,_shortened": "as §1"}, "[3]": {"tested_on": "Rattus norvegicus", "assay": "The antihypertensive activity as percentage fall in systolic blood pressure in spontaneously hypertensive rats after a period of 3 hr for a dose of 25 mg/kg po; NS=Not significant", "format": "functional, organism-based", "design": "dose 25 mg/kg", "details": "Artery", "procedure,_shortened": "as §1"}, "[4]": {"tested_on": "Rattus norvegicus", "assay": "Antihypertensive activity as percentage fall in systolic blood pressure in spontaneously hypertensive rats after a period of 1 hr for a dose of 50 mg/kg", "format": "functional, Artery", "procedure,_shortened": "as §1"}, "[5]": {"tested_on": "Rattus norvegicus", "assay": "The antihypertensive activity as percentage fall in systolic blood pressure in spontaneously hypertensive rats after a period of 1 hr for a dose of 25 mg/kg po", "format": "functional, Artery", "procedure,_shortened": "as §1"}, "[6]": {"tested_on": "Rattus norvegicus", "assay": "Percentage fall in systolic blood pressure in spontaneously hypertensive rats after 3 h following 50 mg/kg p.o.", "format": "functional, Artery", "details": "route oral", "procedure,_shortened": "as §1"}, "[7]": {"tested_on": "Rattus norvegicus", "assay": "The antihypertensive activity as percentage fall in systolic blood pressure in spontaneously hypertensive rats after a period of 4 hr for a dose of 25 mg/kg po; NS=Not significant", "format": "functional, organism-based", "design": "dose 25 mg/kg", "details": "Artery", "procedure,_shortened": "as §1"}, "[8]": {"tested_on": "Rattus norvegicus", "assay": "The antihypertensive activity as percentage fall in systolic blood pressure in spontaneously hypertensive rats after a period of 3 hr for a dose of 100 mg/kg po", "format": "functional, Artery", "procedure,_shortened": "as §1"}, "[9]": {"tested_on": "Rattus norvegicus", "assay": "Antihypertensive activity as percentage fall in systolic blood pressure in spontaneously hypertensive rats after a period of 3 h for a dose of 50 mg/kg", "format": "functional, organism-based", "design": "dose 50 mg/kg", "details": "Artery", "procedure,_shortened": "as §1"}, "[10]": {"tested_on": "Rattus norvegicus", "assay": "The antihypertensive activity as percentage fall in systolic blood pressure in spontaneously hypertensive rats after a period of 4 hr for a dose of 100 mg/kg po; NS=Not significant", "format": "functional, organism-based", "design": "dose 100 mg/kg", "details": "Artery", "procedure,_shortened": "as §1"}, "[11]": {"tested_on": "Rattus norvegicus", "assay": "The antihypertensive activity as percentage fall in systolic blood pressure in spontaneously hypertensive rats after a period of 1 hr for a dose of 100 mg/kg po", "format": "functional, Artery", "procedure,_shortened": "as §1"}, "[12]": {"tested_on": "Rattus norvegicus", "assay": "The antihypertensive activity as percentage fall in systolic blood pressure in spontaneously hypertensive rats after a period of 2 hr for a dose of 100 mg/kg po", "format": "functional, Artery", "procedure,_shortened": "as §1"}, "[13]": {"tested_on": "Rattus norvegicus", "assay": "Antihypertensive activity as percentage fall in systolic blood pressure in spontaneously hypertensive rats after a period of 1 hr for a dose of 50 mg/kg po", "format": "functional, organism-based", "design": "dose 50 mg/kg", "details": "Artery", "procedure,_shortened": "as §1"}, "[14]": {"tested_on": "Rattus norvegicus", "assay": "Antihypertensive activity as percentage fall in systolic blood pressure in spontaneously hypertensive rats after a period of 4 hr for a dose of 50 mg/kg", "format": "functional, organism-based", "design": "dose 50 mg/kg", "details": "Artery", "procedure,_shortened": "as §1"}, "[15]": {"assay": "Distribution coefficient between 1-Octanol and phosphate buffer at pH7.4", "format": "physicochemical", "details": "1-octanol/phosphate buffer, pH 7.4"}, "[16]": {"tested_on": "Rattus norvegicus", "assay": "Antihypertensive activity as percentage fall in systolic blood pressure in spontaneously hypertensive rats after a period of 2 hr for a dose of 50 mg/kg", "format": "functional, organism-based", "design": "dose 50 mg/kg", "details": "Artery", "procedure,_shortened": "as §1"}, "[17]": {"tested_on": "Rattus norvegicus", "assay": "Antihypertensive activity as percentage fall in systolic blood pressure in spontaneously hypertensive rats after a period of 4 hr for a dose of 12.5 mg/kg po", "format": "functional, Artery", "procedure,_shortened": "as §1"}, "[18]": {"tested_on": "Rattus norvegicus", "assay": "Antihypertensive activity as percentage fall in systolic blood pressure in spontaneously hypertensive rats after a period of 3 hr for a dose of 12.5 mg/kg po", "format": "functional, Artery", "procedure,_shortened": "as §1"}, "[19]": {"tested_on": "Rattus norvegicus", "assay": "Antihypertensive activity as percentage fall in systolic blood pressure in spontaneously hypertensive rats after a period of 1 hr for a dose of 12.5 mg/kg po", "format": "functional, Artery", "procedure,_shortened": "as §1"}, "[20]": {"tested_on": "Rattus norvegicus", "assay": "Antihypertensive activity as percentage fall in systolic blood pressure in spontaneously hypertensive rats after a period of 2 hr for a dose of 12.5 mg/kg po", "format": "functional, Artery", "procedure,_shortened": "as §1"}, "[21]": {"tested_on": "Rattus norvegicus", "assay": "Antihypertensive activity as percentage fall in systolic blood pressure in spontaneously hypertensive rats after a period of 4 hr for a dose of 50 mg/kg po", "format": "functional, Artery", "procedure,_shortened": "as §1"}, "[22]": {"tested_on": "Rattus norvegicus", "assay": "Antihypertensive activity as percentage fall in systolic blood pressure in spontaneously hypertensive rats after a period of 2 hr for a dose of 25 mg/kg po.; NS=Not significant", "format": "functional, organism-based", "design": "dose 25 mg/kg", "details": "Artery", "procedure,_shortened": "as §1"}, "[23]": {"tested_on": "Rattus norvegicus", "assay": "Antihypertensive activity as percentage fall in systolic blood pressure in spontaneously hypertensive rats after a period of 4 hr for a dose of 25 mg/kg po.; NS=Not significant", "format": "functional, organism-based", "design": "dose 25 mg/kg", "details": "Artery", "procedure,_shortened": "as §1"}, "[24]": {"tested_on": "Rattus norvegicus", "assay": "Antihypertensive activity as percentage fall in systolic blood pressure in spontaneously hypertensive rats after a period of 3 hr for a dose of 25 mg/kg po.; NS=Not significant", "format": "functional, organism-based", "design": "dose 25 mg/kg", "details": "Artery", "procedure,_shortened": "as §1"}},
  "note": "Several values for one entry are separate records, joined by “and”; a condition that tells them apart may be missing. Equal entries are not always repeated. Activity calls are given as the source filed them. No cut-off for these calls is given here.",
  "data": [
    {"molecule": "CCN1CC2(CCN(CC(O)C3COc4ccccc4O3)CC2)OC1=O", "note": "(stereo unspecified)", "values": [
      {"measurement": "Decrease in blood pressure", "setting": "[1]", "result": 9, "unit": "%"},
      {"measurement": "Decrease in blood pressure", "setting": "[2]", "result": "18% and 15%"},
      {"measurement": "Decrease in blood pressure", "setting": "[3]", "result": "inactive"},
      {"measurement": "Decrease in blood pressure", "setting": "[4]", "result": 32, "unit": "%"},
      {"measurement": "Decrease in blood pressure", "setting": "[5]", "result": 18, "unit": "%"},
      {"measurement": "Decrease in blood pressure", "setting": "[6]", "result": 11, "unit": "%"},
      {"measurement": "Decrease in blood pressure", "setting": "[7]", "result": "inactive"}
    ]},
    {"molecule": "CC1NC(=O)OC12CCN(CC(O)C1COc3ccccc3O1)CC2", "note": "(stereo unspecified)", "values": [
      {"measurement": "Decrease in blood pressure", "setting": "[8]", "result": 14, "unit": "%"},
      {"measurement": "Decrease in blood pressure", "setting": "[9]", "result": "Not significant"},
      {"measurement": "Decrease in blood pressure", "setting": "[10]", "result": "inactive"},
      {"measurement": "Decrease in blood pressure", "setting": "[11]", "result": 15, "unit": "%"},
      {"measurement": "Decrease in blood pressure", "setting": "[12]", "result": 15, "unit": "%"},
      {"measurement": "Decrease in blood pressure", "setting": "[13]", "result": "Not significant"},
      {"measurement": "Decrease in blood pressure", "setting": "[14]", "result": "Not significant"},
      {"measurement": "logD", "setting": "[15]", "result": 1.21},
      {"measurement": "Decrease in blood pressure", "setting": "[16]", "result": "Not significant"}
    ]},
    {"molecule": "CCC1NC(=O)OC12CCN(CC1COc3ccccc3O1)CC2", "note": "(stereo unspecified)", "values": [
      {"measurement": "Decrease in blood pressure", "setting": "[2]", "result": "54% and 42%"},
      {"measurement": "Decrease in blood pressure", "setting": "[4]", "result": 51, "unit": "%"},
      {"measurement": "Decrease in blood pressure", "setting": "[17]", "result": -11, "unit": "%"},
      {"measurement": "Decrease in blood pressure", "setting": "[6]", "result": 42, "unit": "%"},
      {"measurement": "Decrease in blood pressure", "setting": "[18]", "result": -13, "unit": "%"},
      {"measurement": "Decrease in blood pressure", "setting": "[19]", "result": 22, "unit": "%"},
      {"measurement": "Decrease in blood pressure", "setting": "[20]", "result": 14, "unit": "%"}
    ]},
    {"molecule": "COc1ccccc1OCC(O)CN1CCC2(CC1)CN(C)C(=O)O2", "note": "(stereo unspecified)", "values": [
      {"measurement": "Decrease in blood pressure", "setting": "[4]", "result": 15, "unit": "%"},
      {"measurement": "Decrease in blood pressure", "setting": "[21]", "result": 9, "unit": "%"},
      {"measurement": "Decrease in blood pressure", "setting": "[6]; 50 mg/kg", "result": "19% and 7%"},
      {"measurement": "Decrease in blood pressure", "setting": "[22]", "result": "inactive"},
      {"measurement": "Decrease in blood pressure", "setting": "[23]", "result": "inactive"},
      {"measurement": "Decrease in blood pressure", "setting": "[24]", "result": "inactive"},
      {"measurement": "logD", "setting": "[15]", "result": 0.96},
      {"measurement": "Decrease in blood pressure", "setting": "[16]", "result": "Not significant"}
    ]}
  ]
}
